We go through five molecules from ChEMBL document CHEMBL3351432, “Microwave-assisted synthesis of phenanthroimidazole derivatives as stabilizer of c-myc G-quadruplex DNA” (Bioorg Med Chem, 2014).

As usually defined, the ΔTm is the shift of the melting midpoint relative to a reference. For orientation: IC50 means the concentration needed to halve the response being measured.

Data set [1] is described as follows: Binding affinity to c-myc G-quadruplex DNA (unknown origin) assessed as hypochromism at IL absorption at 20 uM by electronic spectra titration method. The essentials: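 Titration in Tris-KCl buffer pH 7.2 with ligand held at 20 μM and G4 DNA added stepwise. 3 min incubation before each UV-vis spectrum. Hypochromism read at the intraligand band (250–300 nm).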

The nature of data set [2]: Binding affinity to c-myc G-quadruplex DNA (unknown origin) assessed as change in melting temperature at 1 uM by FRET assay. The essentials: (§1)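 FAM/TAMRA dual-labelled c-myc oligonucleotide (1 μM) in Tris-KCl buffer pH 7.2, annealed at 92 °C for 5 min and slowly cooled to room temperature. Compound added at varying concentrations. Fluorescence melting curves recorded on a real-time PCR system, holding each temperature 30 s before each reading. Tm shift taken relative to the no-compound control.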

Data set [3] can be described thus: Binding affinity to c-myc G-quadruplex DNA (unknown origin) assessed as reduction in DNA CD signal strengths […] by CD spectroscopy. Set-up: scale not given: the % may be the effect or the level left. The method in brief: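 CD of pre-folded c-myc G4 DNA (2 × 10^-6 M) in Tris-KCl buffer pH 7.2, 1 cm cell. Ligand added from 1 mM stock every 3 min, final range (0–118) × 10^-6 M.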

Data set [4] can be described thus: Binding affinity to c-myc G-quadruplex DNA (unknown origin) assessed as change in melting temperature at 3 uM by FRET assay. The method in brief:
as §1

Data set [5] is described as follows: Binding affinity to c-myc G-quadruplex DNA (unknown origin) assessed as increase in melting temperature by FRET assay. The essentials: as §1
Another data set relates to HeLa. Description: Growth inhibition of human HeLa cells after 72 hrs by MTT assay. It counts as functional, cell-based. The essentials: (§2)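 MTT viability assay. Cells seeded at 3 × 10^3 per well and allowed 24 h, then treated 72 h with a concentration series from 1 mM DMSO stocks. MTT (5 mg/ml in PBS) added for 5 h, formazan dissolved in DMSO, absorbance read at 570 nm.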
On the technique in general: Tetrazolium dyes change colour on reduction, which living cells bring about.

The nature of data set [6]: Drug uptake in nucleus of human MCF7 cells at 10 uM after 24 hrs by fluorescence microscopy. It counts as ADME, cell-based. The conditions noted are these: mcf7, 24 h. The essentials:
(§3)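 MCF-7 cells seeded at 5 × 10^4 per well, exposed to compound at 10 μM for 24 h, then imaged by fluorescence microscopy for intracellular fluorescence and morphology.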

The subject of data set [7] is MCF7. Description: Growth inhibition of human MCF7 cells after 72 hrs by MTT assay. It counts as functional, cell-based. Particulars: MCF7, 72 h. The essentials: as §2
The test system of data set [8] is MCF7. Description: Induction of apoptosis in human MCF7 cells assessed as cell membrane rupture at 10 uM after 24 hrs by fluorescence microscopy. It counts as functional, cell-based. The essentials:
as §3

The nature of data set [9]: Stabilization of c-myc G-quadruplex DNA (unknown origin) assessed as reduction in Taq polymerase-mediated 5' to 3' extension at 10 to 40 uM by PCR stop assay. The method in brief: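 PCR-stop assay in 1× PCR buffer with c-myc G4 DNA primer pair (10 pM each), dNTPs 0.16 mM, Taq 2.5 U and compound over 0–250 μM. Cycling: 94 °C 3 min, then 30 cycles of 94/58/72 °C for 30 s each. Products run on 15% native PAGE in TBE and silver stained.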

The nature of data set [10]: Drug uptake in cytoplasm of human MCF7 cells at 10 uM after 24 hrs by fluorescence microscopy. It is filed as ADME, cell-based. Particulars: mcf7, 24 h. The essentials:
as §3

The test system of data set [11] is MCF7. Description: Induction of cell membrane changes in human MCF7 cells assessed as roughening and unevening of cell membrane surface at 10 uM after 24 hrs by fluorescence microscopy. It counts as functional. The essentials: as §3
Data set [12] concerns MCF7. Nature of the data set: Induction of cell shrinking in human MCF7 cells at 10 uM after 24 hrs by fluorescence microscopy. It is filed as functional, cell-based. The method in brief:
as §3

In another data set the test system is MDA-MB-231. Nature of the data set: Growth inhibition of human MDA-MB-231 cells after 72 hrs ny MTT assay. It counts as functional, cell-based. Particulars: MDA-MB-231, 72 h. The essentials: as §2

Active and inactive are the calls of the source. No cut-off for these calls is given here. Bounds are passed on as bounds.

Turning to `Brc1ccc(-c2nc3c4cccnc4c4ncccc4c3[nH]2)cc1`, the Activity is 9.4% in data set [1]; 23% in data set [3]; “Dose-dependent effect” in data set [5]; “Dose-dependent effect” in data set [9]; less than 20% with MCF7 [11]. In addition, the ΔTm was determined as 3.4 °C in data set [2] and 6.4 °C in data set [4]. Also, the IC50 worked out at 8.5 µM in the data set on HeLa, 22.9 µM in the data set with MCF7 [7] and 3.6 µM in the data set on MDA-MB-231. Besides, the Drug uptake entry in [6] and in data set [10] was “Active” throughout. Moreover, the result in the data set on MCF7 [8] and in the data set with MCF7 [12] was Active.

Regarding `O=S(=O)(O)c1ccc(-c2nc3c4cccnc4c4ncccc4c3[nH]2)cc1`, the IC50 was determined as 62.4 µM in the data set with HeLa, 184 µM with MCF7 [7] and 60 µM in the data set with MDA-MB-231. The Drug uptake result in data set [6] and in data set [10] was “Not Active” in each case.

Consider `O=S(=O)(O)c1ccccc1-c1nc2c3cccnc3c3ncccc3c2[nH]1`, for which the IC50 in the data set on HeLa worked out at 240 µM; in the data set on MCF7 [7] it was 162 µM; in the data set on MDA-MB-231, 152 µM. Also, the Drug uptake entry in data set [6] and in [10] was “Not Active” each time.

On to `Brc1ccccc1-c1nc2c3cccnc3c3ncccc3c2[nH]1`, for which the 50% inhibitory concentration (IC50) was found to be 7.9 µM in the data set on HeLa, 27.3 µM in the data set on MCF7 [7] and 36 µM in the data set with MDA-MB-231. In addition, the Drug uptake entry in data set [6] and in [10] was “Active” each time.

On to `c1ccc(-c2nc3c4cccnc4c4ncccc4c3[nH]2)cc1`, for which the results for the IC50 with HeLa, with MCF7 [7] and in the data set with MDA-MB-231 were 5.1 µM, 72.6 µM and 74.2 µM, respectively. Besides, the Drug uptake result in data set [6] and in [10] was “Not Active” in each case.
